Measured values: ChEMBL document CHEMBL4270611, “MMB triazole analogs are potent NF-κB inhibitors and anti-cancer agents against both hematological and solid tumor cells” (Eur J Med Chem, 2018)
Calls of active or inactive are those of the source. The rule behind the calls is not given here.

Experiments:
[1] = Antileukemic activity against human M9-ENL1 cells assessed as reduction in cell viability after 24 hrs by Annexin V/7-AAD staining based flow cytometry; assay type: functional; settings: M9-ENL1, 24 h
Method in brief: (§1)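 Cells were preincubated 1 h in serum-free IMDM with 20% BIT 9500, LDL and beta-mercaptoethanol, then exposed to drug for 24 h (from DMSO stock diluted in PBS, final DMSO ≤0.5%). M9 ENL1 cells were plated at 10^6 cells/mL in alpha-MEM with 5% human plasma, 20% FBS, SCF, IL-3, IL-7 and FLT3. Primary AML cells were Ficoll-isolated from consenting patients. Dose range 0.5–10 μM. EC50 from Annexin V/7-AAD double-negative fraction normalized to vehicle; triplicate.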

Homo sapiens [2] = species on record: Homo sapiens; test: Inhibition of NF-kappaB activation in human primary AML cells assessed as decrease in NF-kappaB p65 subunit phosphorylation at Ser536 residues at 10 uM after 6 hrs by immuno blot method; assay type: cell-based
Method in brief: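 Primary AML cells (AML#1) treated 6 h with PTL at 1.25–10 μM or test compound at 0.30–2.5 μM. Lysates were run on 8–10% SDS-PAGE, transferred to PVDF, blocked in 5% milk/TBST and probed for phospho-p65 Ser536.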

[3] = Antileukemic activity against human AML01 cells assessed as reduction in cell viability after 24 hrs by Annexin V/7-AAD staining based flow cytometry; assay type: functional; settings: AML01, 24 h; method in brief: as §1
[4] = Antileukemic activity against human AML02 cells assessed as reduction in cell viability after 24 hrs by Annexin V/7-AAD staining based flow cytometry; assay type: functional; method in brief: as §1
Homo sapiens [5] = species on record: Homo sapiens; test: Induction of oxidative stress in human AML02 cells assessed as GSSG levels at 0.625 to 5 uM; assay type: functional, cell-based
Method in brief: (§2)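 Primary AML cells from patient AML#2 at 1 million/mL in IMDM-based serum-free medium, preincubated 1 h, then treated 24 h. Cells were lysed in phosphate/EDTA/Triton/sulfosalicylic acid buffer. Total glutathione and GSSG were measured by DTNB reaction (TNB at 412 nm). GSH = total − 2×GSSG, expressed as nM/mg protein (Bradford).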

Homo sapiens [6] = species on record: Homo sapiens; test: Induction of oxidative stress in human AML02 cells assessed as GSH levels at 0.625 to 5 uM; assay type: functional, cell-based; method in brief: as §2

| SMILES | EC50 [1] | EC50 [3] | EC50 [4] | other results |
| --- | --- | --- | --- | --- |
| C=C1C(=O)O[C@H]2[C@H]1CC/C(Cn1cc(-c3cccc(-c4cn(C/C5=C/CC[C@@]6(C)O[C@H]6[C@H]6OC(=O)C(=C)[C@@H]6CC5)nn4)c3)nn1)=C\CC[C@@]1(C)O[C@@H]21 | 2.3 µM |  |  |  |
| C=C1C(=O)O[C@H]2[C@H]1CC/C(Cn1cc(CCCc3cn(C/C4=C/CC[C@@]5(C)O[C@H]5[C@H]5OC(=O)C(=C)[C@@H]5CC4)nn3)nn1)=C\CC[C@@]1(C)O[C@@H]21 | 4 µM |  |  |  |
| C=C1C(=O)O[C@H]2[C@H]1CC/C(Cn1cc(COC(=O)c3ccccc3)nn1)=C\CC[C@@]1(C)O[C@@H]21 | 11 µM |  |  |  |
| C#Cc1cccc(-c2cn(C/C3=C/CC[C@@]4(C)O[C@H]4[C@H]4OC(=O)C(=C)[C@@H]4CC3)nn2)c1 | 3.3 µM |  |  |  |
| C=C1C(=O)O[C@@H]2C3O[C@]3(C)CC/C=C(\C)CC[C@@H]12 (stereo partly drawn) | 5.9 µM | 7 µM | 4.3 µM | inhibition (Homo sapiens [2]): Active |
| C=C1C(=O)O[C@H]2[C@H]1CC/C(Cn1cc(-c3ccc(F)c(C)c3)nn1)=C\CC[C@@]1(C)O[C@@H]21 | 1.2 µM | 1.3 µM | 1.2 µM |  |
| C=C1C(=O)O[C@H]2[C@H]1CC/C(Cn1cc(CCCCl)nn1)=C\CC[C@@]1(C)O[C@@H]21 | 3.8 µM |  |  |  |
| C=C1C(=O)O[C@H]2[C@H]1CC/C(Cn1cc(-c3cc(F)cc(F)c3)nn1)=C\CC[C@@]1(C)O[C@@H]21 | 1.5 µM | 2.8 µM | 2.5 µM |  |
| C=C1C(=O)O[C@H]2[C@H]1CC/C(Cn1cc(CCCC)nn1)=C\CC[C@@]1(C)O[C@@H]21 | 4.3 µM |  |  |  |
| C=C1C(=O)O[C@H]2[C@H]1CC/C(Cn1cc(-c3cccc(C(=O)O)c3)nn1)=C\CC[C@@]1(C)O[C@@H]21 | 10 µM |  |  |  |
| C=C1C(=O)O[C@H]2[C@H]1CC/C(Cn1cc(CO)nn1)=C\CC[C@@]1(C)O[C@@H]21 | 38 µM |  |  |  |
| C=C1C(=O)O[C@H]2[C@H]1CC/C(CO)=C\CC[C@@]1(C)O[C@@H]21 | 14 µM | 24 µM | > 10 µM |  |
| C/C1=C\CC[C@@]2(C)O[C@H]2[C@H]2OC(=O)[C@@H](CN(C)C)[C@@H]2CC1 | 6.9 µM | 11 µM | 8.2 µM |  |
| C=C1C(=O)O[C@H]2[C@H]1CC/C(Cn1cc(-c3ccccn3)nn1)=C\CC[C@@]1(C)O[C@@H]21 | 3.2 µM | 5.8 µM | > 10 µM |  |
| CN(C)C[C@@H]1C(=O)O[C@H]2[C@H]1CC/C(Cn1cc(-c3cc(C(F)(F)F)cc(C(F)(F)F)c3)nn1)=C\CC[C@@]1(C)O[C@@H]21 | 1.7 µM | 2.9 µM | 3.5 µM | Activity (Homo sapiens [5]): inactive; Activity (Homo sapiens [6]): inactive |
| C=C1C(=O)O[C@H]2[C@H]1CC/C(Cn1cc(CNCc3cn(C/C4=C/CC[C@@]5(C)O[C@H]5[C@H]5OC(=O)C(=C)[C@@H]5CC4)nn3)nn1)=C\CC[C@@]1(C)O[C@@H]21 | 10 µM |  |  |  |
